Measurements taken from ChEMBL document CHEMBL4011655, “Conformation-Based Design and Synthesis of Apratoxin A Mimetics Modified at the α,β-Unsaturated Thiazoline Moiety” (J Med Chem, 2017).

Tests used:
HCT-116 [1] = assay: Cytotoxicity against human HCT116 cells assessed as reduction in cell viability after 48 hrs by WST8 assay; format: functional, cell-based; settings: HCT-116, 48 h
Procedure, shortened: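 HCT-116 cells grown in RPMI 1640 with 10% FBS and penicillin/streptomycin, plated near-confluent at 5 × 10^3 cells/well and left 24 h at 37 °C, 5% CO2. Compounds (DMSO stocks 0.01–100 μM) added to give final 0.1–1000 nM, 1% DMSO vehicle. After 48 h, WST-8 added for 2 h, absorbance read at 450 nm (reference 595 nm), vehicle taken as 100%. IC50 by probit analysis; three independent experiments.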

HCT-116 [2] = assay: Growth inhibition of human HCT116 cells after 72 hrs by Cell-Titer Glo assay; format: functional; settings: HCT-116, 72 h
Procedure, shortened: (§1)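 Cells seeded in 384-well plates at 1–3 × 10^3 cells/well and grown 24 h at 37 °C, 5% CO2. Compounds added at final 0.03 nM to 1 μM (10-point), DMSO vehicle at most 0.25%.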

BXPC-3 = assay: Growth inhibition of human BxPC3 cells after 72 hrs by Cell-Titer Glo assay; format: functional; settings: BXPC-3, 72 h; procedure, shortened: as §1
A549 = assay: Growth inhibition of human A549 cells after 72 hrs by Cell-Titer Glo assay; format: functional; settings: A549, 72 h; procedure, shortened: as §1
Huh-7 = assay: Growth inhibition of human HuH7 cells after 72 hrs by Cell-Titer Glo assay; format: functional; settings: Huh-7, 72 h; procedure, shortened: as §1
MKN-74 = assay: Growth inhibition of human MKN74 cells after 72 hrs by Cell-Titer Glo assay; format: functional; settings: MKN-74, 72 h; procedure, shortened: as §1
U-87 MG = assay: Growth inhibition of human U87MG cells after 72 hrs by Cell-Titer Glo assay; format: functional, U-87MG ATCC; procedure, shortened: as §1
SK-OV-3 = assay: Growth inhibition of human SKOV3 cells after 72 hrs by Cell-Titer Glo assay; format: functional; settings: SK-OV-3, 72 h; procedure, shortened: as §1
[3] = Growth inhibition of human HEC6 cells after 72 hrs by Cell-Titer Glo assay; format: functional; settings: HEC-6, 72 h; procedure, shortened: as §1
786-0 = assay: Growth inhibition of human 786-O cells after 72 hrs by Cell-Titer Glo assay; format: functional; settings: 786-0, 72 h; procedure, shortened: as §1
MCF7 = assay: Growth inhibition of human MCF7 cells after 72 hrs by Cell-Titer Glo assay; format: functional; settings: MCF7, 72 h; procedure, shortened: as §1
[4] = Drug metabolism in mouse liver microsomes after 35 mins in presence of NADPH by LC-MS/MS analysis; format: ADME, microsome; settings: read-out: Drug metabolism
Procedure, shortened: (§2)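 Pooled liver microsomes at 0.1 mg/mL protein with 3.25 mmol/L β-NADPH in 125 mmol/L phosphate buffer. Compound at 100 nmol/L, added in CH3CN. Incubated 37 °C for 35 min, stopped with methanol, held at −20 °C for 30 min, then centrifuged. Parent compound loss measured by LC-MS/MS; duplicate incubations.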

[5] = Drug metabolism in human liver microsomes after 35 mins in presence of NADPH by LC-MS/MS analysis; format: ADME, microsome; settings: read-out: Drug metabolism; procedure, shortened: as §2

In the case of `CC[C@H](C)[C@H]1C(=O)N2CCC[C@H]2C(=O)O[C@H](C(C)(C)C)C[C@@H](C)C[C@H](O)[C@H](C)C(=O)N2CCC(CC2)C(=O)N[C@@H](Cc2ccc(OC)cc2)C(=O)N(C)[C@@H](CC(C)C)C(=O)N1C`, the IC50 (HCT-116 [1]) is reported as 360 nM.

In the case of `COc1ccc(C[C@@H]2NC(=O)C3CCN(CC3)C(=O)[C@@H](C)[C@@H](O)C[C@H](C)C[C@@H](C(C)(C)C)OC(=O)[C@@H]3CCCN3C(=O)[C@H](C)N(C)C(=O)[C@H](C)N(C)C2=O)cc1`, the IC50 (HCT-116 [1]) is reported as 7500 nM.

`CC[C@H](C)[C@H]1C(=O)N2CCC[C@H]2C(=O)O[C@H](C(C)(C)C)C[C@@H](C)C[C@H](O)[C@H](C)C(=O)N2CCC(CC2)C(=O)N[C@@H](Cc2ccccc2)C(=O)N(C)[C@@H](C)C(=O)N1C` gave an IC50 (HCT-116 [1]) of 490 nM.

In the case of `CC[C@H](C)[C@H]1C(=O)N2CCC[C@H]2C(=O)O[C@H](C(C)(C)C)C[C@@H](C)C[C@H](O)[C@H](C)C(=O)N2CCC(CC2)C(=O)N[C@@H](Cc2ccc(Cl)cc2)C(=O)N(C)[C@@H](C)C(=O)N1C`, the IC50 (HCT-116 [1]) is reported as 69 nM, the GI50 (HCT-116 [2]) is reported as 210 nM and the GI50 (BXPC-3) is reported as 80 nM. For the same compound, the GI50 (A549) was 190 nM, the GI50 (Huh-7) was 180 nM and the GI50 (MKN-74) was 200 nM. It also gave a GI50 (U-87 MG) of 320 nM, a GI50 (SK-OV-3) of 410 nM and a GI50 [3] of 480 nM. The GI50 (786-0) was greater than 1000 nM and the GI50 (MCF7) was greater than 1000 nM.

For `CC[C@H](C)[C@H]1C(=O)N2CCC[C@H]2C(=O)O[C@H](C(C)(C)C)C[C@@H](C)C[C@H](O)[C@H](C)C(=O)NCCC(=O)N[C@@H](Cc2ccc(OC)cc2)C(=O)N(C)[C@@H](C)C(=O)N1C`, the IC50 (HCT-116 [1]) was 3400 nM.

With `CC[C@H](C)[C@H]1C(=O)N2CCC[C@H]2C(=O)O[C@H](C(C)(C)C)C[C@@H](C)C[C@H](O)[C@H](C)C(=O)NCCCC(=O)N[C@@H](Cc2ccc(OC)cc2)C(=O)N(C)[C@@H](C)C(=O)N1C` the IC50 (HCT-116 [1]) was 2600 nM.

`CO[C@@]12[C@H](COC(N)=O)C3=C(C(=O)C(C)=C(N)C3=O)N1C[C@@H]1N[C@@H]12` [MITOMYCIN] showed a GI50 (HCT-116 [2]) of 200 nM, a GI50 (BXPC-3) of 380 nM and a GI50 (A549) of 80 nM. It also gave a GI50 (Huh-7) of 2000 nM, a GI50 (MKN-74) of 1700 nM and a GI50 (U-87 MG) of 1800 nM. It also gave a GI50 (SK-OV-3) of 100 nM, a GI50 [3] of 1400 nM and a GI50 (786-0) of 210 nM. The GI50 (MCF7) was 2500 nM.

Work on `CC[C@H](C)[C@H]1C(=O)N2CCC[C@H]2C(=O)O[C@H](C(C)(C)C)C[C@@H](C)C[C@H](O)[C@H](C)C(=O)N(C)CCC(=O)N[C@@H](Cc2ccc(OC)cc2)C(=O)N(C)[C@@H](C)C(=O)N1C` yielded an IC50 (HCT-116 [1]) of 3100 nM.

In the case of `CC[C@H](C)[C@H]1C(=O)N2CCC[C@H]2C(=O)O[C@H](C(C)(C)C)C[C@@H](C)C[C@H](O)[C@H](C)C(=O)N2CCC(CC2)C(=O)N[C@@H](Cc2ccc(OC)cc2)C(=O)N(C)[C@@H](C)C(=O)N1C`, the IC50 (HCT-116 [1]) is reported as 120 nM.

In the case of `COc1ccc(C[C@@H]2NC(=O)C3CCN(CC3)C(=O)[C@@H](C)[C@@H](O)C[C@H](C)C[C@@H](C(C)(C)C)OC(=O)[C@@H]3CCCN3C(=O)[C@H](Cc3ccccc3)N(C)C(=O)[C@H](C)N(C)C2=O)cc1`, the IC50 (HCT-116 [1]) is reported as 710 nM.

`CC[C@H](C)[C@H]1C(=O)N2CCC[C@H]2C(=O)O[C@H](C(C)(C)C)C[C@@H](C)C[C@H](O)[C@H](C)C(=O)N(C)Cc2cccc(c2)C(=O)N[C@@H](Cc2ccc(OC)cc2)C(=O)N(C)[C@@H](C)C(=O)N1C` showed an IC50 (HCT-116 [1]) of 220 nM.

`CC[C@H](C)[C@H]1C(=O)N2CCC[C@H]2C(=O)O[C@H](C(C)(C)C)C[C@@H](C)C[C@H](O)[C@H](C)C(=O)N2CCC(CC2)C(=O)N[C@@H](Cc2ccc(OC)cc2)C(=O)N(C)CC(=O)N1C` gave an IC50 (HCT-116 [1]) of 850 nM.

Work on `CC[C@H](C)[C@H]1C(=O)N2CCC[C@H]2C(=O)O[C@H](C(C)(C)C)C[C@@H](C)C[C@H](O)[C@H](C)C(=O)N2CCC(CC2)C(=O)N[C@@H](Cc2ccc(-c3ccccc3)cc2)C(=O)N(C)[C@@H](C)C(=O)N1C` yielded an IC50 (HCT-116 [1]) of 1.1 nM, a GI50 (HCT-116 [2]) of 11 nM and a GI50 (BXPC-3) of 4 nM. It also gave a GI50 (A549) of 6.3 nM, a GI50 (Huh-7) of 6.8 nM and a GI50 (MKN-74) of 8 nM. The GI50 (U-87 MG) was 12 nM, the GI50 (SK-OV-3) was 18 nM and the GI50 [3] was 23 nM. The GI50 (786-0) was 120 nM, the GI50 (MCF7) was greater than 1000 nM and the metabolised at 35 min [4] was 84%. It also gave a metabolised at 35 min [5] of 85%.

In the case of `CC[C@H](C)[C@H]1C(=O)N2CCC[C@H]2C(=O)O[C@H](C(C)(C)C)C[C@@H](C)C[C@H](O)[C@H](C)C(=O)N2CCC(CC2)C(=O)N[C@@H](Cc2ccc(OC)cc2)C(=O)N(C)[C@@H](Cc2ccccc2)C(=O)N1C`, the IC50 (HCT-116 [1]) is reported as 1600 nM.

`COc1ccc(C[C@@H]2NC(=O)C3CCN(CC3)C(=O)[C@@H](C)[C@@H](O)C[C@H](C)C[C@@H](C(C)(C)C)OC(=O)[C@@H]3CCCN3C(=O)[C@H](C(C)C)N(C)C(=O)[C@H](C)N(C)C2=O)cc1` gave an IC50 (HCT-116 [1]) of 130 nM.

`CC[C@H](C)[C@H]1C(=O)N2CCC[C@H]2C(=O)O[C@H](C(C)(C)C)C[C@@H](C)C[C@H](O)[C@H](C)C(=O)NCc2cccc(c2)C(=O)N[C@@H](Cc2ccc(OC)cc2)C(=O)N(C)[C@@H](C)C(=O)N1C` showed an IC50 (HCT-116 [1]) of 820 nM.

For `CC[C@H](C)[C@H]1C(=O)N2CCC[C@H]2C(=O)O[C@H](C(C)(C)C)C[C@@H](C)C[C@H](O)[C@H](C)C(=O)N(C)CCCC(=O)N[C@@H](Cc2ccc(OC)cc2)C(=O)N(C)[C@@H](C)C(=O)N1C`, the IC50 (HCT-116 [1]) was 340 nM.

`CC[C@H](C)[C@H]1C(=O)N2CCC[C@H]2C(=O)O[C@H](C(C)(C)C)C[C@@H](C)C[C@H](O)[C@H](C)C2=N[C@@H](/C=C(\C)C(=O)N[C@@H](Cc3ccc(OC)cc3)C(=O)N(C)[C@@H](C)C(=O)N1C)CS2` [APRATOXIN A] gave an IC50 (HCT-116 [1]) of 2.8 nM, a GI50 (HCT-116 [2]) of 11 nM and a GI50 (BXPC-3) of 4.9 nM. The GI50 (A549) was 6.4 nM, the GI50 (Huh-7) was 7.2 nM and the GI50 (MKN-74) was 9.7 nM. For the same compound, the GI50 (U-87 MG) was 18 nM, the GI50 (SK-OV-3) was 31 nM and the GI50 [3] was 39 nM. The GI50 (786-0) was 41 nM and the GI50 (MCF7) was greater than 1000 nM.
